Laboratory results reported in ChEMBL document CHEMBL1800018, “Discovery of a series of imidazo[4,5-b]pyridines with dual activity at angiotensin II type 1 receptor and peroxisome proliferator-activated receptor-γ” (J Med Chem, 2011).
The source made the active and inactive calls. The calls are words filed in the database; no cut-off is given here.

Experiments:
[1] = system: Rattus norvegicus; experiment: Antihypertensive activity in po dosed SHR rat assessed as decrease in arterial blood pressure administered as single dose; assay type: functional, organism-based; conditions: Artery
In short: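 SHR carried aortic radiotelemetry transmitters implanted under Telazol anesthesia and recovered for at least 1 week. Rats were randomized by 2 h baseline mean BP. Each received vehicle by oral gavage on Day 0 and a single drug dose (0.3–10 mg/kg) on Day 1, with BP followed 20 h each day. The change was taken as Day 1 minus Day 0, n = 8/group.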

[2] = system: Rattus norvegicus; experiment: Antidiabetic activity in ZDF rat assessed as triglyceride level at 1 mg/kg, po QD for 40 days (reference value: 618+/-52 mg/dL); assay type: functional
[3] = system: Rattus norvegicus; experiment: Antidiabetic activity in ZDF rat assessed as adiponectin level at 0.1 mg/kg, po QD for 40 days (reference value: 11.9+/-1.5 ug/ml); assay type: functional
[4] = system: Rattus norvegicus; experiment: Antidiabetic activity in ZDF rat assessed as triglyceride level at 10 mg/kg, po QD for 40 days (reference value: 618+/-52 mg/dL); assay type: functional

## CCc1nc2c(C)cc(CC(C)C)nc2n1[C@H]1CCc2cc(-c3ccccc3-c3nnn[nH]3)ccc21
[1]
  Activity: Active
[2]
  Activity: 725 mg/dL
[3]
  Activity: 9.9 µg/mL
[4]
  Activity: 393 mg/dL
